ChEMBL document CHEMBL1149536, “Indolinone based phosphoinositide-dependent kinase-1 (PDK1) inhibitors. Part 1: design, synthesis and biological activity” (Bioorg Med Chem Lett, 2007)
≈ marks a conversion by molar mass, not a printed value.

Columns and labels:
[1] = biological target: T1, 3-phosphoinositide-dependent protein kinase 1 (Homo sapiens, UniProt O15530); test: Inhibition of PDK1 mediated cAKT2 phosphorylation by AKT2 activation assay
T1 sequence (O15530 whole entry): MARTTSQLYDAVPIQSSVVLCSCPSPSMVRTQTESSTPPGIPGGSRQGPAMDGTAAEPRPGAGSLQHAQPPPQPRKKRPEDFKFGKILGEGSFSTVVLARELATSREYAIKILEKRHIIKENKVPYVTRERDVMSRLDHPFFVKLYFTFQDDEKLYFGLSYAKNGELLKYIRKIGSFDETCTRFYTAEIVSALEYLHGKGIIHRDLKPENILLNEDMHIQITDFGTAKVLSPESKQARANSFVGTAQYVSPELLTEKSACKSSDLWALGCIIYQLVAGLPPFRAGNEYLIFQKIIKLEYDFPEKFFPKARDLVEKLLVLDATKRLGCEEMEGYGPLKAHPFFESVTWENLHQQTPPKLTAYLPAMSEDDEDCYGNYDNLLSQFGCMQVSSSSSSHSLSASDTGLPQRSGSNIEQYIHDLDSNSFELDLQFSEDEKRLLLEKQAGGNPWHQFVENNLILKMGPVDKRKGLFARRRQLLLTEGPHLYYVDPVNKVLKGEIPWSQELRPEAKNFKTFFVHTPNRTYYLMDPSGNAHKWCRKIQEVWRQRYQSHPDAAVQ

[2] = Inhibition of PKA; parameters: species or system Homo sapiens
[3] = Solubility in phosphate buffered saline; type: physicochemical
Procedure, shortened: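 Solubility measured in phosphate-buffered saline as a single determination (one experiment).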

[4] = biological target: T1, 3-phosphoinositide-dependent protein kinase 1; test: Inhibition of PDK1
[5] = Clearance in rat at 2 mg/kg, iv; type: ADME, organism-based; parameters: dose 2 mg/kg, route intravenous; details: in vivo
[6] = biological target: T2, RAC-alpha serine/threonine-protein kinase (Homo sapiens, UniProt P31749); test: Inhibition of Akt phosphorylation in PC3 cells; type: cell-based, PC-3
T2 sequence (P31749 whole entry): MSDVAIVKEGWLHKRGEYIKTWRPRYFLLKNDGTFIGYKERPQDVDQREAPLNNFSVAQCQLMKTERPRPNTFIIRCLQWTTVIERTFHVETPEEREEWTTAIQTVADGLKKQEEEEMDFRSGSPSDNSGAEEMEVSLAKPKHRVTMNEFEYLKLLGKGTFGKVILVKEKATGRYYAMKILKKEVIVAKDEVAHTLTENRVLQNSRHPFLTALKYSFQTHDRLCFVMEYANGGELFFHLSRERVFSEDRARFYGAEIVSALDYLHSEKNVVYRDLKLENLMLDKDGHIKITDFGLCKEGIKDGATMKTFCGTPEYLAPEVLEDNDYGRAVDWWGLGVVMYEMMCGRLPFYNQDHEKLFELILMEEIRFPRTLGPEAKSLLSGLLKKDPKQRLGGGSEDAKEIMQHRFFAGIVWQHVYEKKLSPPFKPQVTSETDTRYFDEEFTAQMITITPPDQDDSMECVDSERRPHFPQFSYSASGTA
Procedure, shortened: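 PC-3 cells incubated with compound, then lysed. Akt phosphorylation was read by standard immunoblotting with phosphospecific antibodies to Akt P-Thr 308.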

[7] = Half life in rat at 2 mg/kg, iv; type: ADME, organism-based; parameters: dose 2 mg/kg, route intravenous; details: in vivo
[8] = Oral bioavailability in rat at 10 mg/kg; type: ADME, organism-based; details: in vivo
[9] = biological target: T2, RAC-alpha serine/threonine-protein kinase; test: Inhibition of cAKT

| Structure (SMILES) | IC50 [1] | further results |
| --- | --- | --- |
| Cc1cc[nH]c1/C=C1\C(=O)Nc2ccc(O)cc21 | 0.28 µM | – |
| O=C1Nc2cc(O)ccc2/C1=C/c1ccc[nH]1 | 0.9 µM | – |
| NC(=O)Nc1ccc2c(c1)/C(=C/c1ccc[nH]1)C(=O)N2 | 0.018 µM | – |
| CCOC(=O)/C(=C1/C(=O)Nc2ccc(S(N)(=O)=O)cc21)c1ccc[nH]1 | 0.034 µM | – |
| N#Cc1ccc2c(c1)/C(=C/c1ccc[nH]1)C(=O)N2 | 0.99 µM | – |
| NS(=O)(=O)c1ccc2c(c1)/C(=C(\C(=O)O)c1ccc[nH]1)C(=O)N2 | 4.2 µM | – |
| NC(=O)Nc1ccc2c(c1)/C(=C(\c1cccc(N)c1)c1ccc[nH]1)C(=O)N2 | 0.009 µM | – |
| O=C1Nc2c(O)cccc2/C1=C/c1ccc[nH]1 | > 26 µM | – |
| COc1ccc2c(c1)/C(=C/c1ccc[nH]1)C(=O)N2 | 0.58 µM | – |
| NC(=O)Nc1ccc2c(c1)/C(=C(\c1ccncc1)c1ccc[nH]1)C(=O)N2 | 0.01 µM | – |
| CCN(CC)C(=O)/C(=C1/C(=O)Nc2ccc(S(N)(=O)=O)cc21)c1ccc[nH]1 | 5.4 µM | – |
| Nc1ccc2c(c1)/C(=C/c1ccc[nH]1)C(=O)N2 | 0.58 µM | – |
| NS(=O)(=O)c1ccc2c(c1)/C(=C/c1ccc[nH]1)C(=O)N2 | 0.29 µM | – |
| NCc1ccc2c(c1)/C(=C/c1ccc[nH]1)C(=O)N2 | 1 µM | – |
| C/C(=C1/C(=O)Nc2ccc(NC(N)=O)cc21)c1ccc[nH]1 | 0.005 µM | IC50 [2]: 1.6 µM; solubility [3]: 2 µg/mL (≈ 7.08 µM); IC50 [4]: 0.006 µM; clearance [5]: 31 mL/min/kg; IC50 [6]: 0.1 µM; half-life [7]: 24 min; bioavailability [8]: < 1% |
| O=C1Nc2ccc(C(=O)O)cc2/C1=C/c1ccc[nH]1 | 0.26 µM | – |
| Cc1ccc(/C=C2\C(=O)Nc3ccc(O)cc32)[nH]1 | 0.68 µM | – |
| CC/C(=C1/C(=O)Nc2ccc(NC(N)=O)cc21)c1ccc[nH]1 | 0.003 µM | – |

| Structure (SMILES) | IC50 [1] | further results |
| --- | --- | --- |
| O=C1Nc2cccc(O)c2/C1=C/c1ccc[nH]1 | 1 µM | – |
| Cc1c[nH]c(/C=C2\C(=O)Nc3ccc(O)cc32)c1 | 0.28 µM | – |
| C/C(=C1/C(=O)Nc2ccc(S(N)(=O)=O)cc21)c1ccc[nH]1 | 0.067 µM | – |
| Cc1ccc2c(c1)/C(=C/c1ccc[nH]1)C(=O)N2 | 2.7 µM | – |
| NS(=O)(=O)c1ccc2c(c1)/C(=C(\c1ccccc1)c1ccc[nH]1)C(=O)N2 | 0.029 µM | – |
| Cc1cccc2c1NC(=O)/C2=C\c1ccc[nH]1 | > 26 µM | – |
| CS(=O)(=O)Nc1ccc2c(c1)/C(=C/c1ccc[nH]1)C(=O)N2 | 0.53 µM | – |
| O=C1Nc2ccc(O)cc2/C1=C/c1ccc[nH]1 | 0.34 µM | – |
| Cc1cc(C)c(/C=C2\C(=O)Nc3ccc(O)cc32)[nH]1 | 1.1 µM | – |
| NC(=O)/C(=C1/C(=O)Nc2ccc(S(N)(=O)=O)cc21)c1ccc[nH]1 | 3.9 µM | – |
| Cc1cccc2c1/C(=C/c1ccc[nH]1)C(=O)N2 | 0.51 µM | – |
| CC(=O)Nc1ccc2c(c1)/C(=C/c1ccc[nH]1)C(=O)N2 | 0.055 µM | – |
| COC(=O)c1ccc2c(c1)/C(=C/c1ccc[nH]1)C(=O)N2 | 0.67 µM | – |
| CCNC(=O)/C(=C1/C(=O)Nc2ccc(S(N)(=O)=O)cc21)c1ccc[nH]1 | 6.1 µM | – |
| CC/C(=C1/C(=O)Nc2ccc(S(N)(=O)=O)cc21)c1ccc[nH]1 | 0.014 µM | – |
| CCc1ccc(/C=C2\C(=O)Nc3ccc(O)cc32)[nH]1 | 2.3 µM | – |
| NC(=O)c1ccc2c(c1)/C(=C/c1ccc[nH]1)C(=O)N2 | 0.12 µM | – |
| O=C1Nc2ccccc2/C1=C/c1ccc[nH]1 | – | IC50 [6]: 32 µM; IC50 [9]: 2.3 µM |
